{"source": "PubChem BioAssay AID463210", "about": "(The Scripps Research Institute Molecular Screening Center, 2010)", "note": "The campaign covered roughly 330,000 compounds. About 300 (0.091%) were called active. The entries come from a sample that favours actives as a whole. Unmarked numbers belong to inactive results.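 How the source made its calls: active means percent activation above the screen-wide mean plus 3 SD (cut at about 25% in these data); inactive means the rest.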"}
{"target": "Caspase-7 (Homo sapiens) (UniProt P55210)", "sequence (P55210 whole entry D23A/D198A/D206A)": "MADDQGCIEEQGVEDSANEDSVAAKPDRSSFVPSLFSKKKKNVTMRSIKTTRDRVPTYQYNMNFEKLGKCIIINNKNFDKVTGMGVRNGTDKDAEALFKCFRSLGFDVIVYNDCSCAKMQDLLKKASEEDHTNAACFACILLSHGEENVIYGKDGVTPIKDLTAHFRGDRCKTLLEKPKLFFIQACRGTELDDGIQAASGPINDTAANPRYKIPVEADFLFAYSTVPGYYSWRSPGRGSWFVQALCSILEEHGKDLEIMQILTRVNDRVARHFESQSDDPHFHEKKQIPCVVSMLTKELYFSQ", "experiment": "procaspase-7 activators, primary screen, counter-screen for procaspase-3 activator project, biochemical, absorbance, HTS, human (AID 463210)", "conditions": "recombinant procaspase-7, Ac-DEVD-pNA absorbance 405 nm; at 8.5 µM; stronger effect = higher value; D23A/D198A/D206A triple mutant, cannot self-cleave; scale: DMSO 0, 5 µM enzyme 100", "outline": "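Assay system – Uncleavable procaspase-7 mutant enzyme · Quantity – 2 µM procaspase-7 mutant as dispensed · Times – 1 h preincubation, 2 h reaction · Dosing – single nominal 8.5 µM compound dose, 0.8% DMSO final · Buffer or medium – Zinc-free 50 mM HEPES buffer, pH 7.4, with NaCl and Triton X-100 · Detection – Epi-absorbance of released pNA at 405 nm, two timepoints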"}
{"compound": "CCOC(=O)C1(CCOc2ccccc2)CCN(Cc2cc(OC)cc(OC)c2)CC1", "activation": "-7.5%"}
{"compound": "CCc1nnc(NC(=O)[C@@H](NC(=O)c2cccc(C)c2)C(C)C)s1", "activation": "-9.68%"}
{"compound": "CC(=O)N[C@@H](C)C(=O)N1CCC(n2nccc2NC(=O)CCCc2ccccc2)CC1", "activation": "8.17%"}
{"compound": "COc1ccc(C(CC(=O)N2CCN(c3ccccc3)CC2)c2c(O)cc(OC)cc2OC)cc1", "note": "(centres undefined)", "activation": "5.61%"}
{"compound": "COc1ccc(CSc2nc(N3CCOCC3)c3c(c2C#N)CC(C)(C)OC3)cc1", "activation": "-0.56%"}
{"compound": "CC(C)CN1CCNC(=O)C1CC(=O)N(C)CC1CCOCC1", "note": "(centres undefined)", "activation": "-1.75%"}
{"compound": "CC(CCc1ccccc1)NC(=O)COC(=O)c1ccc(F)cc1", "note": "(centres undefined)", "activation": "4.27%"}
{"compound": "CC1(c2nnc(Cc3ccccc3)o2)CC(c2ccccc2F)=NO1", "note": "(centres undefined)", "activation": "-4.57%"}
{"compound": "COc1ccccc1CNC(=O)CN1CCC(n2cnc3cc(F)ccc32)CC1", "activation": "-8.61%"}
{"compound": "CSCCC(NS(=O)(=O)c1ccc(C)cc1)C(=O)NCCc1c[nH]c2ccccc12", "note": "(centres undefined)", "activation": "-0.01%"}
{"compound": "O=c1cc(CO)oc(C(Nc2cccc(C(F)(F)F)c2)c2ccccn2)c1O", "note": "(centres undefined)", "activation": "-8.69%"}
{"compound": "CCc1c(C)c2ccc(OC3CCCCC3=O)cc2oc1=O", "note": "(centres undefined)", "activation": "4.02%"}
{"compound": "CC(C(=O)N1CCN(c2ccccc2F)CC1)c1ccc([N+](=O)[O-])cc1", "note": "(centres undefined)", "activation": "-5.29%"}
{"compound": "COc1ccc2sc(-c3ccc(S(C)(=O)=O)cc3)c(-c3ccc(C(N)=O)cc3)c2c1", "activation": "-9.45%"}
{"compound": "O=c1cc(CN2CCN(S(=O)(=O)/C=C/c3ccccc3)CC2)c2ccc(O)cc2o1", "activation": "17.5%"}
{"compound": "Cc1ccc2nsnc2c1S(=O)(=O)N1CCCC1C(=O)O", "note": "(centres undefined)", "activation": "8.06%"}
{"compound": "Cc1nccn1CCC1CCCCN1C(=O)CCc1nnc(-c2ccsc2)o1", "note": "(centres undefined)", "activation": "0.42%"}
{"compound": "CC(OC(=O)c1ccc2noc(-c3ccccc3)c2c1)C(N)=O", "note": "(centres undefined)", "activation": "-10.9%"}
{"compound": "Nc1cccc2c1C(=O)N(Cc1nnc(-c3ccccc3Br)o1)C2=O", "activation": "64.5% (active)"}
{"compound": "COc1ccccc1N=Cc1c(O)c2ccccc2oc1=O", "activation": "50.8% (active)"}
{"compound": "Cc1cc(C)cc(Oc2c(C(F)(F)F)oc3cc(OCC(=O)O)ccc3c2=O)c1", "activation": "-4.44%"}
{"compound": "CC(C)C1Nc2c(C(=O)O)cccc2C(Nc2ccccc2C(=O)O)C1(C)C", "note": "(centres undefined)", "activation": "-0.22%"}
{"compound": "Cc1ccc(S(=O)(=O)NCCC(=O)OCC(=O)N(C)c2ccccc2)cc1", "activation": "1.61%"}
{"compound": "CNS(=O)(=O)c1cccc(C(=O)NC2CCCc3ccccc32)c1", "note": "(centres undefined)", "activation": "38.5% (active)"}
{"compound": "COc1ccc(CCNC2=C(Cl)C(=O)N(Cc3ccccc3)C2=O)cc1OC", "activation": "-9.7%"}
{"compound": "O=C(Cc1coc2ccc3ccccc3c12)NCc1cccs1", "activation": "9.96%"}
{"compound": "NS(=O)(=O)c1ccc(CCNC(=O)COC(=O)COc2cccc(C(F)(F)F)c2)cc1", "activation": "-7.58%"}
{"compound": "CCCc1c(C(=O)N/N=C(\\C)CCc2ccc(OC)cc2)nnn1-c1nonc1N", "activation": "2.5%"}
{"compound": "O=C(NC1CCCC1)C(c1ccco1)N(C(=O)c1csnn1)c1ccccc1", "note": "(centres undefined)", "activation": "6.3%"}
{"compound": "COC(=O)CC1=NN(c2nc(C)cc(C)n2)C(=O)C1", "activation": "2.23%"}
{"compound": "COc1ccc(Nc2ncc(C(=O)N3CCN(c4ccccc4OC)CC3)c3ccccc23)cc1", "activation": "49.2% (active)"}
{"compound": "CCCCCc1nnc(NC(=O)c2ccc(=O)n(C)n2)s1", "activation": "9.59%"}
{"compound": "CCN(CCNC(=O)C1=C(C)C(=O)OC12CCC(C)CC2)c1ccccc1", "note": "(centres undefined)", "activation": "-6.83%"}
{"compound": "O=C(C[n+]1cc(-c2ccc(Cl)c(Cl)c2)n2c1CCC2)c1cccs1", "activation": "5.63%"}
{"compound": "Nc1ncnc(Nc2cccc(Cl)c2Cl)n1", "activation": "1.33%"}
{"compound": "Cc1cc(C)c(S(=O)(=O)NCC2CCC(C(=O)NCc3ccc4c(c3)OCO4)CC2)c(C)c1", "note": "(centres undefined)", "activation": "10.5%"}
{"compound": "CCN(C[C@H]1N[C@@](CC)(C(=O)OC)[C@H]2C(=O)N(C)C(=O)[C@@H]12)C(=O)Nc1ccc(F)cc1", "activation": "3.05%"}
{"compound": "CC(C(=O)NCCc1ccc(S(N)(=O)=O)cc1)N1C(=O)CC(C)(C)Sc2ccccc21", "note": "(centres undefined)", "activation": "-4.12%"}
{"compound": "CC(NC(=O)COc1ccc(-c2ccccc2)cc1)C1CCCO1", "note": "(centres undefined)", "activation": "-7.63%"}
{"compound": "CC(C)CN(CC(C)C)C(=O)CN1c2cccc3cccc(c23)S1(=O)=O", "activation": "4.17%"}
{"compound": "COC(=O)c1ccc(CN2CCN(CCCc3ccccc3)C(CCO)C2)cc1", "note": "(centres undefined)", "activation": "2.25%"}
{"compound": "O=S(=O)(Cc1noc(-c2ccc(OC(F)(F)F)cc2)n1)c1ccc(F)cc1", "activation": "10.7%"}
{"compound": "CN=C1SC(CC(=O)Nc2ccc(C(=O)O)cc2)C(=O)N1C", "note": "(centres undefined)", "activation": "1.33%"}
{"compound": "CN(C(=O)CCNC(=O)Cn1ccc2ccccc2c1=O)c1ccc(Br)cc1", "activation": "4.82%"}
{"compound": "CN1CCN(C(=O)C2=C[C@H](c3ccc4c(c3)OCO4)C[C@H](OCc3ccc(CO)cc3)O2)CC1", "activation": "0.27%"}
{"compound": "COc1ccc(C(=O)N2CCCCC2C(=O)Nc2ccc(-n3nc(C)cc3C)cc2)o1", "note": "(centres undefined)", "activation": "0.38%"}
{"compound": "CCCCc1ccc(NS(=O)(=O)c2cccc(C(=O)N3CCCN(C)CC3)c2)cc1", "activation": "-3.56%"}
{"compound": "CCCS(=O)(=O)N1CCC(C(=O)NCCc2ccc(OC)c(OC)c2)CC1", "activation": "5.54%"}
{"compound": "CCCSc1ncccc1C(=O)O", "activation": "5.5%"}
{"compound": "CCOc1ccc2c(c1)c(=O)c(S(=O)(=O)c1ccc(C)cc1)cn2CC", "activation": "-6.47%"}
{"compound": "C=CCN1CN(S(=O)(=O)c2ccc(OC)cc2)c2nc3ccccc3nc21", "activation": "10.1%"}
{"compound": "COc1ccc(NC(=O)c2cccc3c2C(=O)N(CC2CCCO2)C3)cc1OC", "note": "(centres undefined)", "activation": "9.62%"}
{"compound": "O=C(Nc1cccc2c1CCCC2)c1ccc(F)cc1", "activation": "7.3%"}
{"compound": "COC(=O)c1cccnc1NC(=S)NC(C)C", "activation": "3.88%"}
{"compound": "CN(CC(=O)Nc1ccccc1Cl)C(=O)COc1cccc2c1OC(C)(C)C2", "activation": "-0.56%"}
{"compound": "COc1ccccc1N1CCN(C(=O)c2cn(-c3ccccc3)nc2-c2cccnc2)CC1", "activation": "6.33%"}
{"compound": "O=C(CCn1nnc2ccccc2c1=O)N[C@@H](Cc1c[nH]c2ccccc12)C(=O)O", "activation": "9.07%"}
{"compound": "O=C(NCCS(=O)(=O)N1CCN(c2ccccc2F)CC1)c1ccc(Br)o1", "activation": "10.8%"}
{"compound": "CCCCCCCC[n+]1cccc(C(=O)N2c3c(nc(N)[nH]c3=O)NC(C)C2C)c1", "note": "(centres undefined)", "activation": "-2.79%"}
{"compound": "COC(=O)/C=C(\\Oc1ccccc1)C1(O)CCCCC1", "activation": "7.7%"}
{"compound": "CN(CC(=O)Nc1ccccc1Cl)C(=O)c1ccccc1SCC(=O)N1CCCC1", "activation": "5.38%"}
{"compound": "Cc1cccc(N2CC(C)Cn3c2nc2c3c(=O)n(CC(=O)OCc3ccccc3)c(=O)n2C)c1", "note": "(centres undefined)", "activation": "1.17%"}
{"compound": "COc1cc(N=Cc2c(O)c3ccccc3oc2=O)c(OC)cc1Cl", "activation": "14.3%"}
{"compound": "Nc1c(-c2cccc(Cl)c2)cnn1-c1cccc([N+](=O)[O-])c1", "activation": "-13%"}
{"compound": "Oc1ccc(-c2onc3ccc(Cl)cc23)cc1", "activation": "-16.8%"}
{"compound": "CC1(C)Cc2c(sc(NC(=O)C(=O)NCC3CCCO3)c2C(=O)O)CO1", "note": "(centres undefined)", "activation": "1.97%"}
{"compound": "CN(C)CCCSc1ccccc1NC(=O)/C=C/c1ccccc1", "activation": "10.4%"}
{"compound": "CCOc1cc(C(=O)N2CCc3cc(OC)c(OC)cc3C2)ccc1OC(F)F", "activation": "10.5%"}
{"compound": "COC(=O)c1ccc(NS(=O)(=O)c2cc3c4c(c2)C(C)C(=O)N4CCC3)cc1", "note": "(centres undefined)", "activation": "8.38%"}
{"compound": "COc1cccc(C(=O)n2ccc(-c3cccs3)n2)c1", "activation": "7.3%"}
{"compound": "O=C(NCCN1CCOC1=O)C1CCC(=O)N(CCc2ccc(Cl)cc2)C1", "note": "(centres undefined)", "activation": "-3.88%"}
{"compound": "CCCCOC(=O)Cn1c(=O)n(CC(=O)OCCCC)c2cc(C)ccc21", "activation": "26.8% (active)"}
{"compound": "Cc1ccc2c(C)c(C(=O)N3CCN(c4ccncc4)CC3)oc2c1C", "activation": "0%"}
{"compound": "Cc1csc(/N=C/N(C)C)c1C#N", "activation": "-2.59%"}
{"compound": "O=C(Cc1ccccc1F)NC1CCSc2ccccc21", "note": "(centres undefined)", "activation": "-1.51%"}
{"compound": "CCn1c(N)c(Br)c(=O)[nH]c1=O", "activation": "12.7%"}
{"compound": "COc1ccc(/C=N/Nc2nc3ccccc3c(=O)[nH]2)cc1", "activation": "28.9% (active)"}
{"compound": "CCC(CC)NC(=O)CSc1nnc(-c2c[nH]c3ccccc23)o1", "activation": "-2.98%"}
{"compound": "Cn1c(CCCOc2ccc(Cl)cc2Cl)n[nH]c1=S", "activation": "-19.3%"}
{"compound": "CC(C(=O)NCC1CCCCC1)N(C)Cc1cccc(Cl)c1", "note": "(centres undefined)", "activation": "-2.02%"}
{"compound": "CCOC(=O)C1CCN(C(=O)COC(=O)C2CCN(S(=O)(=O)c3ccc4c(c3)OCCO4)CC2)CC1", "activation": "2.16%"}
{"compound": "CCn1c2ccccc2c2cc(NC(=O)C/C(C)=N/NC(=O)c3ccccc3N)ccc21", "activation": "-4.21%"}
{"compound": "CON(C)S(=O)(=O)c1ccc2c(c1)NC(=O)C1CCCN21", "note": "(centres undefined)", "activation": "-0.92%"}
{"compound": "CCN(C(=O)COC(=O)c1ccc(COc2ccc3c(C)cc(=O)oc3c2)cc1)C1CCS(=O)(=O)C1", "note": "(centres undefined)", "activation": "11%"}
{"compound": "Cc1coc2c1c(C)cc1oc(=O)c(CC(=O)NCC(=O)N[C@H](C(=O)O)C(C)C)c(C)c12", "activation": "-1.78%"}
{"compound": "Cc1ccc(S(=O)(=O)N2CCC(C(=O)N[C@@H](C)C(=O)NCc3ccco3)CC2)cc1", "activation": "-5.6%"}
{"compound": "COc1ccccc1N=C(C)C1=C(O)COC1=O", "activation": "0.79%"}
{"compound": "CC(=O)c1ccc(OC(=O)N2CCOCC2)cc1", "activation": "-1.27%"}
{"compound": "CCCCNS(=O)(=O)c1ccc2nc(SCC(=O)Nc3cc(C)cc(C)c3)[nH]c2c1", "activation": "7.82%"}
